The subject of data set [1] is Nucleic Acid. In words: Exclusion of picogreen dye from plasmid pGL3-CV at 0.5 mM. In kind it is nucleic-acid assay. The essentials: (§1)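 CDP/pGL3-CV polyplexes diluted 2.5× in water, then mixed 1:1 with compound at twice the final concentration. Incubated 5 min at room temperature, then combined with an equal volume of PicoGreen diluted 200× in 10 mM HEPES. Fluorescence read at ex 488/em 535 nm; exclusion taken as loss of dye fluorescence.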

For data set [2], the system named is Nucleic Acid. In words: Transcription of plasmid pGL3-CV upto 2.5 mM relative to control. In kind it is nucleic-acid assay.
Data set [3] has as its system Nucleic Acid. In words: Exclusion of picogreen dye from plasmid pGL3-CV at 1 mM. In kind it is nucleic-acid assay. The essentials:
as §1

Data set [4] deals with HeLa. In words: Transfection of CDP/plasmid pGL3-CV in HeLa cells at 200 uM after 48 hrs by luciferase assay. It counts as functional, Homo sapiens. The essentials: (§2)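 Cells plated at 5 × 10⁴/well 24 h ahead and rinsed with PBS. CDP/pGL3-CV polyplexes (1 µg DNA, charge ratio 5 +/-) applied in Opti-MEM with compound for 4 h at 37 °C, 5% CO₂, then medium replaced. After another 44 h, lysates assayed for luciferase in duplicate, expressed as RLU/mg protein. Viability taken as total lysate protein by modified Lowry (DC) assay, normalized to cells transfected with naked DNA.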

In data set [5] the test system is HeLa. As to the kind of experiment: Viability of human HeLa cells at 200 uM. It counts as functional. In a few lines:
as §2

Data set [6] deals with HepG2. In words: Uptake of CDP/plasmid pGL3-CV polyplexes in HepG2 cells after 30 mins. It counts as ADME, cell-based. To be noted: human, hepg2, 0.5 h.
In data set [7] the test system is HepG2. As to the kind of experiment: Viability of human HepG2 cells at 200 uM. It counts as functional. The essentials: as §2
Data set [8] concerns HepG2. As to the kind of experiment: Transfection of CDP/plasmid pGL3-CV in HepG2 cells at 200 uM after 48 hrs by luciferase assay. It counts as functional, Homo sapiens. The essentials:
as §2

Data set [9] has as its system HepG2. As to the kind of experiment: Uptake of CDP/plasmid pGL3-CV polyplexes in HepG2 cells after 2 hrs. It counts as ADME, cell-based. The following applies: human, hepg2, 2 h.
Data set [10] concerns Nucleic Acid. In words: Displacement of plasmid pGL3-CV from CDP/plasmid pGL3-CV polyplexes at 2.5 mM. It counts as nucleic-acid assay. In a few lines: (§3)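 pGL3-CV (2 µg, 0.6 pmol) complexed with CDP (24 µg, 4 nmol), diluted in PBS and held 30 min at 25 °C. Mixed with compound for a further 30 min at 25 °C, then passed through a 100 nm membrane presoaked with matching compound concentration. Free DNA in filtrate measured by DAPI fluorescence (ex 350/em 465 nm). % released = (If−I0)/(It−I0)×100.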

In data set [11] the test system is Nucleic Acid. As to the kind of experiment: Displacement of plasmid pGL3-CV from CDP/plasmid pGL3-CV polyplexes at 5 to 20 mM. It counts as nucleic-acid assay. The essentials:
as §3

In data set [12] the test system is HepG2. In words: Uptake in human HepG2 cells after 4 hrs in presence of CDP/plasmid pGL3-CV polyplexes. In kind it is ADME, cell-based. To be noted: hepg2, 4 h. The essentials:
(§4)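 HepG2 cells (2 × 10⁶) incubated at 37 °C in Opti-MEM (pH 7.4) with 100 µM compound, with or without CDP/pDNA (20 nmol/3 pmol). At set times, washed with cold PBS with and then without compound, lysed, and diluted in 0.1 N NaOH. Fluorescence read at ex 360/em 465 nm, converted by standard curve, and cellular concentration calculated assuming a cell volume of 3 × 10⁻⁶ µL.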

Data set [13] relates to Nucleic Acid. In words: Displacement of plasmid pGL3-CV from CDP/plasmid pGL3-CV polyplexes at 20 mM. It counts as nucleic-acid assay. The essentials:
as §3

For data set [14], the system named is HepG2. In words: Uptake in human HepG2 cells at 100 uM after 30 mins. It counts as ADME, cell-based. The following applies: hepg2, 0.5 h. The essentials: as §4
Data set [15] has as its system Nucleic Acid. In words: Exclusion of picogreen dye from plasmid pGL3-CV at 4 mM. It counts as nucleic-acid assay. In a few lines:
as §1

Data set [16] concerns Nucleic Acid. As to the kind of experiment: Displacement of plasmid pGL3-CV from CDP/plasmid pGL3-CV polyplexes at 500 uM. In kind it is nucleic-acid assay. In a few lines: as §3
The subject of data set [17] is Nucleic Acid. In words: Binding affinity to plasmid pGL3-CV assessed as retardation of movement in gel at 10 mM. In kind it is nucleic-acid assay. In a few lines:
(§5)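 pGL3-CV plasmid mixed with compound across 0.1-10 mM, each solution held ~10 min, then loading buffer and Borax buffer (0.025 M, pH 8.4) added. Run on 0.5% agarose gel containing ethidium bromide in TAE (40 mM Tris-acetate, 1 mM EDTA). Mobility compared with untreated plasmid.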

Data set [18] deals with HepG2. As to the kind of experiment: Uptake in human HepG2 cells at 100 uM after 4 hrs. It counts as ADME, cell-based. The following applies: hepg2, 4 h. The essentials: as §4
The test system of data set [19] is Nucleic Acid. In words: Binding affinity to plasmid pGL3-CV assessed as retardation of movement in gel at 100 uM. It counts as nucleic-acid assay. In a few lines:
as §5

The test system of data set [20] is Nucleic Acid. As to the kind of experiment: Binding affinity to plasmid pGL3-CV assessed as retardation of movement in gel at 1 mM. In kind it is nucleic-acid assay. In a few lines: as §5
The test system of data set [21] is HepG2. In words: Transfection of CDP/plasmid pGL3-CV in HepG2 cells at 150 uM after 48 hrs by luciferase assay. In kind it is functional, Homo sapiens. The essentials:
as §2

Data set [22] relates to HepG2. As to the kind of experiment: Viability of human HepG2 cells at 150 uM. It counts as functional. The essentials: as §2
In data set [23] the test system is HepG2. As to the kind of experiment: Viability of human HepG2 cells at 20 uM. In kind it is functional. The essentials:
as §2

Data set [24] relates to HepG2. In words: Transfection of CDP/plasmid pGL3-CV in HepG2 cells at 20 uM after 48 hrs by luciferase assay. In kind it is functional, Homo sapiens. In a few lines:
as §2

Data set [25] relates to HepG2. As to the kind of experiment: Viability of human HepG2 cells at 100 uM. It counts as functional. In a few lines: as §2
Data set [26] relates to HepG2. In words: Transfection of CDP/plasmid pGL3-CV in HepG2 cells at 100 uM after 48 hrs by luciferase assay. It counts as functional, Homo sapiens. The essentials:
as §2

The source made the active and inactive calls. The rule behind the calls is not given here.

We go through twelve molecules from ChEMBL document CHEMBL1137336, “Structure-function correlation of chloroquine and analogues as transgene expression enhancers in nonviral gene delivery” (J Med Chem, 2006).

`CCN(CC)CCOc1ccnc2cc(Cl)ccc12`: the Activity was found to be 17% with Nucleic Acid [1]; 75% in the data set on Nucleic Acid [2]; 17% in the data set on Nucleic Acid [3]; 230000 RLU/mg in the data set on HeLa [4]; 92% in the data set on HeLa [5].

Take `CCN(CC)CCCC(C)Nc1ccncc1` (configuration not stated): the Activity in the data set on HepG2 [6] is listed as 12.8%; with HepG2 [7] it was 85%; in the data set on HeLa [4], 82000 RLU/mg; with HepG2 [8], 6400000 RLU/mg; in the data set on HeLa [5] it was 101%; in the data set with HepG2 [9], 76.2%.

`CCN(CC)CCCC(C)Nc1ccnc2ccccc12` (configuration not stated): the Activity with HepG2 [6] was 18.8%; with HepG2 [7], 100%; in the data set with Nucleic Acid [2], 75%; in the data set on Nucleic Acid [10] it was < 3%; in the data set with Nucleic Acid [11], 10%; with HepG2 [8], 2700000 RLU/mg. The Activity in the data set on HepG2 [9] came out at 75.5%. The Drug uptake in the data set with HepG2 [12] stood at 2 mM.

On to `CCN(CC)CCCC(C)Nc1ccnc2cc(C(F)(F)F)ccc12` (configuration not stated), for which the Activity in the data set on Nucleic Acid [13] was determined as 70%; in the data set on Nucleic Acid [1] it was 30%; in the data set with HepG2 [7], 61%; in the data set with Nucleic Acid [2], 75%; in the data set on Nucleic Acid [3] it was 30%; with HeLa [4] it was 6700000 RLU/mg. For the same molecule, the Activity in the data set with HepG2 [8] amounted to 170000000 RLU/mg; with Nucleic Acid [15] it was 100%; in the data set with HeLa [5], 83%; with Nucleic Acid [16] it was 40%. The values for the Drug uptake in the data set with HepG2 [14] and in the data set on HepG2 [12] were 11 mM and 13 mM, respectively. In the data set with Nucleic Acid [17], the outcome was Active.

For `CCN(CC)CCCC(C)Nc1ccnc2cc(Cl)ccc12` (configuration not stated) [CHLOROQUINE], the Activity was 11.9% in the data set with HepG2 [6]; 50% in the data set with Nucleic Acid [13]; 23% with Nucleic Acid [1]; 60% in the data set on HepG2 [7]; 75% with Nucleic Acid [2]; 23% in the data set on Nucleic Acid [3]. For the same molecule, the Activity in the data set with HeLa [4] was 4300000 RLU/mg; in the data set on HepG2 [8], 16000000 RLU/mg; in the data set with HeLa [5], 82%; in the data set on Nucleic Acid [16] it was 10%; with HepG2 [9] it was 67.7%. Moreover, the Drug uptake with HepG2 [18] stood at 12 mM; with HepG2 [12] it was 13 mM. Moreover, the result in the data set on Nucleic Acid [19] and with Nucleic Acid [20] was inactive.

Regarding `CC(Nc1ccnc2cc(Cl)ccc12)C(=O)O` (configuration not stated), the Activity in the data set on HepG2 [21] was 4300000 RLU/mg; in the data set with HepG2 [22], 84%; in the data set on Nucleic Acid [2], 75%.

As for `CCN(CC)CCCC(C)Nc1c2ccc(Cl)cc2nc2ccc(OC)cc12` (configuration not stated) [QUINACRINE], the Activity in the data set on HepG2 [23] came out at 57%; with HepG2 [24] it was 25000000 RLU/mg.

On to `CN(C)CCNc1ccnc2cc(Cl)ccc12`, for which the Activity amounted to 25000000 RLU/mg with HepG2 [21], 64% in the data set with HepG2 [22] and 75% with Nucleic Acid [2].

`NCCN(CCN)CCNc1ccnc2cc(Cl)ccc12`: the Activity came out at 25000000 RLU/mg in the data set on HepG2 [21], 83% with HepG2 [22] and 75% in the data set with Nucleic Acid [2].

Regarding `CC(C)CCCC(C)Nc1ccnc2cc(Cl)ccc12` (configuration not stated), the results for the Activity with HepG2 [21], in the data set on HepG2 [22] and with Nucleic Acid [2] were 4700000 RLU/mg, 89% and 75%, respectively.

Take `CC(C)NCCNCCNc1ccnc2cc(Cl)ccc12`: the figures for the Activity in the data set with HepG2 [7], in the data set on Nucleic Acid [2] and with HepG2 [8] were 74%, 75% and 22000000 RLU/mg, respectively.

For `NCCCN1CCN(CCCNc2ccnc3cc(Cl)ccc23)CC1`, the Activity is 75% in the data set with Nucleic Acid [2], 74% in the data set with HepG2 [25] and 20000000 RLU/mg in the data set with HepG2 [26].
